{"source": "paper PMC3169095", "about": "(Biochemistry, 2011)", "assay_type_in_all_cases": "cell-based", "key": {"Piezo1 [1]": {"target": "T1, Piezo1 (Mus musculus, UniProt E2JF22)", "T1 sequence (E2JF22 whole entry)": "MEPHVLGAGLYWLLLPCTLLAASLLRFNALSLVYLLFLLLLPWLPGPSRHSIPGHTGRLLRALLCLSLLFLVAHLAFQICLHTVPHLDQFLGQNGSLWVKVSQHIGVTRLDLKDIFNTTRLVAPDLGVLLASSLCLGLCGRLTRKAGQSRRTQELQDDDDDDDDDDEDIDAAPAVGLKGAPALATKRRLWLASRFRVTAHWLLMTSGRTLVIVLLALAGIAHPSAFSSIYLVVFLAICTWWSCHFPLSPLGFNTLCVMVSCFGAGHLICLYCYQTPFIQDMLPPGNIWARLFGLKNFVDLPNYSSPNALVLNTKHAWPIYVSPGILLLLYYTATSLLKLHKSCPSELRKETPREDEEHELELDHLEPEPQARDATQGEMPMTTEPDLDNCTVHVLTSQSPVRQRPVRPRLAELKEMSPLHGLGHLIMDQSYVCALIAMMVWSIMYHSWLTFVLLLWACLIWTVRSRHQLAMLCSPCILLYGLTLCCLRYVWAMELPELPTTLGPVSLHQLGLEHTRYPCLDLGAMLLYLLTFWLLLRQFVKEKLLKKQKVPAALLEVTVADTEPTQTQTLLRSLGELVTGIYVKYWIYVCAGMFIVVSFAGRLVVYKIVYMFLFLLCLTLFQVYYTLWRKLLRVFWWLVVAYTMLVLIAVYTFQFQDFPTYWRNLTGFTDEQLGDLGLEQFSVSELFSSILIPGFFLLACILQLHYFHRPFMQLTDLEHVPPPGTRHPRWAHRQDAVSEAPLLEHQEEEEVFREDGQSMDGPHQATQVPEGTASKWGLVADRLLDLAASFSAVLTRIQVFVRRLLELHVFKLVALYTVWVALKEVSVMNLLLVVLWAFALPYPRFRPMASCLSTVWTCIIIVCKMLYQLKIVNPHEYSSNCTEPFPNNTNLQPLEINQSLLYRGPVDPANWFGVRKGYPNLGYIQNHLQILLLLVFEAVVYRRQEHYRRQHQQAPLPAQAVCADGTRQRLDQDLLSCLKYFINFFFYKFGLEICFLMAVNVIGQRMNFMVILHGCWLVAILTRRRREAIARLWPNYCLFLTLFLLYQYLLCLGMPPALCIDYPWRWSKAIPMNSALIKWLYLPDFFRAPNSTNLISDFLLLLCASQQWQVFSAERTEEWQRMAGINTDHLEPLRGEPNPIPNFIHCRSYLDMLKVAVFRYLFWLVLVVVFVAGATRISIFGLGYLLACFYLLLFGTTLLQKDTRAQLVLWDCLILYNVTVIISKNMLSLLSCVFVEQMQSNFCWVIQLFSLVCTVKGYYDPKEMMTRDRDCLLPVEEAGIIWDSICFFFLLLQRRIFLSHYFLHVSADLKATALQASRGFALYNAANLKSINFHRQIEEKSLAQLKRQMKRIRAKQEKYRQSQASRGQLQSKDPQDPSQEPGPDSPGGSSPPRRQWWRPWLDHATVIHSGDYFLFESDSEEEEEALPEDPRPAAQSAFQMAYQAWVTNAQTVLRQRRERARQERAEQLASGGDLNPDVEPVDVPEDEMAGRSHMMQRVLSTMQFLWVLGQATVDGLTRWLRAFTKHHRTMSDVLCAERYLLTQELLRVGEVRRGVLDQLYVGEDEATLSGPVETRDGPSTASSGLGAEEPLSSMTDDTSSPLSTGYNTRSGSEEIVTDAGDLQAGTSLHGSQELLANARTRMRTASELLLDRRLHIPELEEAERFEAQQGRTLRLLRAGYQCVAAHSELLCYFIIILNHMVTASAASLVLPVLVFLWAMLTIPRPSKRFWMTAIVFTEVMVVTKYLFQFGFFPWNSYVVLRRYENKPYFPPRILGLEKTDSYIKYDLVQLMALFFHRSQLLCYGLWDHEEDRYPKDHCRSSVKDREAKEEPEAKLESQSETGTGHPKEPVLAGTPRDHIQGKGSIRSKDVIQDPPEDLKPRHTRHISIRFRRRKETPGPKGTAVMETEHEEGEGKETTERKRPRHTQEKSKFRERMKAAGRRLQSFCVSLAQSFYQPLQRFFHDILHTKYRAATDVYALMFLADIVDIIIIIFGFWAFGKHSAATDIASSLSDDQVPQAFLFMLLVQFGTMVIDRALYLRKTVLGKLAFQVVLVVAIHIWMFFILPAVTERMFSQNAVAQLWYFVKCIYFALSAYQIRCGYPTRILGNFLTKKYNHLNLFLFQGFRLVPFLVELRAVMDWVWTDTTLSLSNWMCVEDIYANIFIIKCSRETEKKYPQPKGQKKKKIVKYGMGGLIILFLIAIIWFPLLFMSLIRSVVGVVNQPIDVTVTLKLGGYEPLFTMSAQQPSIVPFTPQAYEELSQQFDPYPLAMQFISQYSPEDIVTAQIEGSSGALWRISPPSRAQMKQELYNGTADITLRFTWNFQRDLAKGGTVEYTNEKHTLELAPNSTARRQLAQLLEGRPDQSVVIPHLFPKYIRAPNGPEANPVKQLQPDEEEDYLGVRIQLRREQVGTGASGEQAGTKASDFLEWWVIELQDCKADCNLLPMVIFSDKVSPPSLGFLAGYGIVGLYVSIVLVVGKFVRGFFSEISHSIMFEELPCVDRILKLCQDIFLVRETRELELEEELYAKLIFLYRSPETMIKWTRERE", "assay": "Outside-out patch recording of pressure-evoked Piezo1 currents"}, "Piezo1 [2]": {"target": "T1, Piezo1", "conditions": "3.0 μM; Piezo1 in HEK293 cells; n=3 S.D.; SD"}, "TREK-1": {"system": "TREK-1", "assay": "Outside-out patch recording of mechanosensitive TREK-1 currents", "conditions": "extracellular peptide; outside-out patches of cells transfected with TREK-1", "in_short": "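HEK293 cells transfected with TREK-1 plasmid (250 ng, FuGENE) were recorded 24-48 h later in outside-out patches at room temperature. Extracellular (mM): 145 NaCl, 5 KCl, 3 MgCl2, 10 HEPES, 0.1 CaCl2, pH 7.3. Internal: 133 KCl, 10 HEPES, 5 EGTA, 3 MgCl2. Pressure pulses came from a high-speed pressure clamp. D and L peptide forms were perfused. Sampling was 10 kHz, filtered at 2 kHz.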"}}}
{"molecule": "[H]/N=C(/N)N[C@H]1[C@H](O)[C@@H](O)[C@H](O[C@@H]2O[C@@H](C)[C@](O)(C=O)[C@H]2O[C@@H]2O[C@@H](CO)[C@H](O)[C@@H](O)[C@@H]2NC)[C@@H](N/C(N)=N\\[H])[C@@H]1O", "note": "[streptomycin]", "values": [{"measurement": "mode of inhibition of Piezo1", "setting": "Piezo1 [1]; 1 mM applied for 90 seconds to resting outside-out patches, Figure S2 B", "result": "open channel blocker"}]}
{"molecule": "D-GsMTx4", "values": [{"measurement": "inhibition of whole cell mechanosensitive currents", "setting": "Piezo1 [2]", "result": "70±6", "unit": "%"}, {"measurement": "inhibition of peak currents", "setting": "Piezo1 [1]; outside-out patches, 2.5 μM, n=5, Figure 1C, normalized data", "result": "29 ± 9", "unit": "%"}, {"measurement": "inhibition of TREK-1 mechanosensitive currents", "setting": "TREK-1", "result": "no inhibition"}]}
